The results in this text go back to ChEMBL document CHEMBL4342471, “Discovery of Thieno[2,3-d]pyrimidine-Based Hydroxamic Acid Derivatives as Bromodomain-Containing Protein 4/Histone Deacetylase Dual Inhibitors Induce Autophagic Cell Death in Colorectal Carcinoma Cells” (J Med Chem, 2020).

Calls of active or inactive are those of the source. No cut-off for these calls is given here.

Series [1] deals with SW480. In words: Cytotoxicity against human SW480 cells assessed as reduction in cell viability. It counts as functional, cell-based. Put shortly:
(§1)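 Antiproliferative IC50 values were measured by MTT assay across a panel of colorectal carcinoma cell lines and normal colorectal epithelial cells.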

For series [2], the system named is SW-620. In words: Antiproliferative activity against human SW620 cells assessed as reduction in cell viability measured after 24 to 48 hrs by MTT assay. It counts as functional, cell-based. Background: Formazan colour is commonly taken as a measure of viable cells.
The target of series [3] is Bromodomain-containing protein 2 (Homo sapiens, UniProt P25440). Nature of the series: Inhibition of human recombinant His-tagged BRD2 BD2 domain expressed in Escherichia coli BL21(DE3)-R3-pRARE2 cells by AlphaScreen assay. On the technique in general: Bead proximity is the source of the signal in Alpha formats.
Sequence of Bromodomain-containing protein 2 (P25440 whole entry, the tested form may be a part): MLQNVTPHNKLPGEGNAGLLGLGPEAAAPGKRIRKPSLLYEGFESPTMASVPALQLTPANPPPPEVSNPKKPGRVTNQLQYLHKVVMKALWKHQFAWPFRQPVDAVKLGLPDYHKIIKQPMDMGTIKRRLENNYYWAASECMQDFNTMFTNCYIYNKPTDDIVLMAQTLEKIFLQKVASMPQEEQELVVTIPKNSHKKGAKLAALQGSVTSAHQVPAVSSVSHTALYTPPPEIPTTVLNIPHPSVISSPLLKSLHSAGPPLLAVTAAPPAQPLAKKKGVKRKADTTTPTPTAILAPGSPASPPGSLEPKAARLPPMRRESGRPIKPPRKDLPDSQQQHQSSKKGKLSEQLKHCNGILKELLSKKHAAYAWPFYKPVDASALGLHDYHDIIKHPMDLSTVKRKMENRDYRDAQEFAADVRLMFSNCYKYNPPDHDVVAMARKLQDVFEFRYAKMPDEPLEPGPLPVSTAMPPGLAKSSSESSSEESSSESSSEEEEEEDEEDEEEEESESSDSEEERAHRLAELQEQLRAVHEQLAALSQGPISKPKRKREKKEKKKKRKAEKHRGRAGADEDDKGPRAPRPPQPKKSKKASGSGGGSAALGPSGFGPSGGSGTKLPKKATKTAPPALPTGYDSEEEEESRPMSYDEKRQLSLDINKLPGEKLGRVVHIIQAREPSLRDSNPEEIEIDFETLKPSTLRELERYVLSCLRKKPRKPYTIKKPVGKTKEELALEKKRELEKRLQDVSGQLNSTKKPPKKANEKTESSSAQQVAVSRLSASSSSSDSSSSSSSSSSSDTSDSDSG
Series [4] has as its target Polyamine deacetylase HDAC10 (Homo sapiens, UniProt Q969S8). Nature of the series: Inhibition of HDAC10 (unknown origin) using biotinylated histone H3 KAc peptide (1 to 21 residues) as substrate by HTRF assay.
The target in series [5] is T1, Histone deacetylase 7 (Homo sapiens, UniProt Q8WUI4).
T1 sequence (Q8WUI4 whole entry): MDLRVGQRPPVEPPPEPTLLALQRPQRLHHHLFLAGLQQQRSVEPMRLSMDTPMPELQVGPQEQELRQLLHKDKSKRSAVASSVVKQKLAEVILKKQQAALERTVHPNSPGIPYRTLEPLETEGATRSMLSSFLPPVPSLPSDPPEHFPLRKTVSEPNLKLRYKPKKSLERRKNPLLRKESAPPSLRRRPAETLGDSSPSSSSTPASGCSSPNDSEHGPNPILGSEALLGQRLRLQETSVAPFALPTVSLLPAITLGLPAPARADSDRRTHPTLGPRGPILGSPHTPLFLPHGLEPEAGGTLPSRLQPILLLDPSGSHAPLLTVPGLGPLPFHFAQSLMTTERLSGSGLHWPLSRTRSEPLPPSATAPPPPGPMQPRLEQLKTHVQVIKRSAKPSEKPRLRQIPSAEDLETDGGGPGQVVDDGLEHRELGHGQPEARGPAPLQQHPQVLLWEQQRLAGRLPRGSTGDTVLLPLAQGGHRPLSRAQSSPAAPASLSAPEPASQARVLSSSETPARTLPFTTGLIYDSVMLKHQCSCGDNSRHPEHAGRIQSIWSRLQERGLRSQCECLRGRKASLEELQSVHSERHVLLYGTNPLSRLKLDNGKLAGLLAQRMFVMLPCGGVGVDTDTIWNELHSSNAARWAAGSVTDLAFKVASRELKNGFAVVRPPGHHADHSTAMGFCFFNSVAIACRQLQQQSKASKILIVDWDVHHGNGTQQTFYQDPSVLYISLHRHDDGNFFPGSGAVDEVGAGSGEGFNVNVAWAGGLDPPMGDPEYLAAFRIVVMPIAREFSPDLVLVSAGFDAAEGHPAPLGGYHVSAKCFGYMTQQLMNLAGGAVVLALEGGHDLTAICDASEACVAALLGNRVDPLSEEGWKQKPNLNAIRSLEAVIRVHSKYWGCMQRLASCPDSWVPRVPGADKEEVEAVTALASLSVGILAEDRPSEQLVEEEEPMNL
Nature of the series: Inhibition of HDAC7 (unknown origin) using biotinylated histone H3 KAc peptide (1 to 21 residues) as substrate by HTRF assay.

Series [6] has as its target Histone deacetylase 2 (Homo sapiens, UniProt Q92769).
Series [7] has as its system HCT-116. Nature of the series: Induction of cell cycle arrest in human HCT116 cells assessed as cell accumulation at sub-G1 phase at 0.2 to 0.5 uM by flow cytometry. It counts as functional, cell-based. Put shortly:
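HCT-116 cells treated at 0.2 or 0.5 μM were analysed for cell cycle by flow cytometry, with the sub-G1 population scored.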
(Flow cytometry measures light scatter and fluorescence of single cells or particles in a stream.)

Series [8] is filed under the species Homo sapiens. Nature of the series: Inhibition of BRD4/HDAC in human HCT116 cells assessed as increase in caspase 9 cleavage at 0.2 to 0.5 uM measured after 24 hrs by Western blot analysis. Format: cell-based.
Series [9] has as its target T2, Bromodomain-containing protein 4 (Homo sapiens, UniProt O60885). In words: Inhibition of BRD4 in human HCT116 cells assessed as induction of autophagic vacuole formation in cytoplasm at 0.5 uM measured after 24 hrs by transmitted electron microscopy. Format: cell-based. Put shortly: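 HCT-116 cells were incubated with 0.5 μM compound for 24 hours, fixed, and imaged by transmission electron microscopy for cytoplasmic autophagic vacuoles.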

For series [10], the target named is T2, Bromodomain-containing protein 4. Nature of the series: Inhibition of BRD4 in human HCT116 cells assessed as induction of autophagic flux by measuring accumulation of p62 at 0.5 uM after 24 hrs in presence of auto-phagolysosome inhibitor, bafilomycin-A1 by Western blot analysis. Format: cell-based. The essentials: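 HCT-116 cells received 0.5 μM compound with or without bafilomycin-A1 for 24 hours. LC3 and p62 protein were then analysed by western blot.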

The subject of series [11] is LoVo. Nature of the series: Cytotoxicity against human LoVo cells assessed as reduction in cell viability. Format: functional, cell-based. Put shortly: as §1
Series [12] relates to HCT-116. Nature of the series: Antitumor activity against human HCT116 cells xenografted in BALB/cAnNCrl mouse assessed as increase in TUNEL positive apoptotic nuclei in tumor tissue at 15 to 30 mg/kg, po administered on day 1 to day 19 measured on day 19 by TUNEL assay. Format: functional, organism-based. The essentials:
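HCT-116 xenograft mice were dosed orally at 15 or 30 mg/kg, or 30 mg/kg for reference agents, for 19 days, with vehicle or saline controls. Tumor sections were stained for Ki-67, c-Myc, Ac-H3, BRD4, LC3-II, LIFR and p-STAT3 by immunohistochemistry, and TUNEL staining was used as the apoptosis marker.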

A short description of series [13]: Toxicity in BALB/cAnNCrl mouse xenografted with human HCT116 cells assessed as effect on body weight at 15 to 30 mg/kg, po administered on day 1 to day 19 […]. Format: organism-based. The conditions noted are these: in vivo. Put shortly: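 HCT-116 xenograft mice dosed orally at 15 or 30 mg/kg for 19 days, saline as vehicle control; body weights tracked, and main organs sectioned and H&E-stained at study end.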

Series [14] is described as follows: Cmax in Sprague-Dawley rat at 30 mg/kg, po measured up to 1440 mins by UPLC-QTOF/MS analysis. It counts as ADME, organism-based. More on the design: dose 30 mg/kg, route oral. The conditions noted are these: in vivo.
A short description of series [15]: Tmax in Sprague-Dawley rat at 30 mg/kg, po measured up to 1440 mins by UPLC-QTOF/MS analysis. Format: ADME, organism-based. The conditions noted are these: in vivo.
For series [16], the species on record is Homo sapiens. In words: Inhibition of BRD4/HDAC in human HCT116 cells assessed as inhibition of IL6-JAK-STAT3 signaling pathway by measuring decrease in OSMR expression at 0.5 uM after 24 hrs by Western blot analysis. Format: cell-based. Put shortly:
(§2)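 HCT-116 cells treated 24 h with 0.5 µM, 5.0 µM or 10 µM test agent depending on compound; OSMR, LIFR and downstream pathway proteins detected by western blot.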

Series [17] is filed under the species Homo sapiens. In words: Inhibition of BRD4/HDAC in human HCT116 cells assessed as inhibition of IL6-JAK-STAT3 signaling pathway by measuring decrease in LIFR expression at 0.5 uM after 24 hrs by Western blot analysis. Format: cell-based. The essentials: as §2

Sequence of Histone deacetylase 2 (Q92769 whole entry): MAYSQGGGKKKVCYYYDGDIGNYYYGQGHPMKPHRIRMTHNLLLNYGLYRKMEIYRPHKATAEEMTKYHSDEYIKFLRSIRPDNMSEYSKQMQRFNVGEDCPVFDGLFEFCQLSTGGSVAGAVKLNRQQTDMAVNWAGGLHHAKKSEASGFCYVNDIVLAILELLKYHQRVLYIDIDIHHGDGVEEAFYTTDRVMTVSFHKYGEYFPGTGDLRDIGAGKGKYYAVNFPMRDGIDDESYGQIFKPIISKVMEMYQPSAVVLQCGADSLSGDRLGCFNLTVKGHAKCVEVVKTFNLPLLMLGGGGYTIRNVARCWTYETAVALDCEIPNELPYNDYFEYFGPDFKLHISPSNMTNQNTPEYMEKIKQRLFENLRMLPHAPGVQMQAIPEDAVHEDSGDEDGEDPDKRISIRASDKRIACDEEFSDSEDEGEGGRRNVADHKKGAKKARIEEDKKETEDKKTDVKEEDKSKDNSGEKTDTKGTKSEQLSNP
Sequence of Polyamine deacetylase HDAC10 (Q969S8 whole entry, the tested form may be a part): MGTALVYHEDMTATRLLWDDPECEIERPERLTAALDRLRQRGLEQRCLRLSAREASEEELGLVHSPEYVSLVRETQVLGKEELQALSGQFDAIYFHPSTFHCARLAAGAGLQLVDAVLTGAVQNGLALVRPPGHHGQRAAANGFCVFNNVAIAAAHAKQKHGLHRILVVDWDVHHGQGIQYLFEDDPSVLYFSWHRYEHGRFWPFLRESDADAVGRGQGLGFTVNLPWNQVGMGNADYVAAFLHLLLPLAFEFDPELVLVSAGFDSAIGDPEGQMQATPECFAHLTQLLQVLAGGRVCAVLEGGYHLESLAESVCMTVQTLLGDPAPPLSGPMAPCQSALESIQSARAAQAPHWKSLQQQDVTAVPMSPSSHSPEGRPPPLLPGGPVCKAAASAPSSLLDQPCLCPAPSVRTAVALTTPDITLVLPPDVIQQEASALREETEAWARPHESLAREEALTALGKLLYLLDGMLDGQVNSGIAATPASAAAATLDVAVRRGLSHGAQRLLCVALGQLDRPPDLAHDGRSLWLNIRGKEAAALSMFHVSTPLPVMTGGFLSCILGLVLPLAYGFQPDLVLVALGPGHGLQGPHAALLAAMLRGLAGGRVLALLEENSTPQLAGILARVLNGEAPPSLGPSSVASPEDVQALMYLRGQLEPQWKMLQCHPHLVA

Broadly, the IC50 is the concentration that gives 50% inhibition. In general, Cmax refers to the maximum level reached in the sampled fluid or tissue. A word on the Tmax: it is the time at which the peak concentration occurs. In the case of `Cc1cc(-c2nc3sc4c(c3c(=O)[nH]2)CCN(C)C4)cc(C)c1OCCCCCC(=O)NO`, the outcome in series [1], in series [7], in [11] and in series [12] was Active. Further, the IC50 is 1780 nM in series [2]; above 20 µM in [3]; 923 nM in series [4]; above 10 µM in series [5]; 58 nM in series [6]. Moreover, the inhibition result in [8], in [9], in series [16] and in series [17] was “Active” throughout. In addition, in series [10], the inhibition result is “inactive”. In series [13], the Activity result is on record as “Non-Toxic”. This molecule also gave a Cmax in series [14] of 5360 ng/mL. Further, the Tmax in [15] came out at 1.53 h.
